According to ChEMBL document CHEMBL3808334, “Synthesis and in vitro evaluation of novel triazine analogues as anticancer agents and their interaction studies with bovine serum albumin” (Eur J Med Chem, 2016):

Legend:
Type in all cases: functional
SN12C = assay: Growth inhibition of human SN12C cells assessed as cell growth at 10^-5 M incubated for 48 hrs by sulforhodamine B assay; conditions: read-out: Activity
[1] = Growth inhibition of human SNB75 cells assessed as cell growth at 10^-7 M incubated for 48 hrs by sulforhodamine B assay; conditions: SNB-75, 48 h, read-out: Activity
[2] = Growth inhibition of human Caki1 cells assessed as cell growth at 10^-6 M incubated for 48 hrs by sulforhodamine B assay; conditions: CAKI-1, 48 h, read-out: Activity
How it was run: (§1)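 Cells seeded at 5,000–40,000/well according to doubling time and preincubated 24 h at 37 °C, 5% CO2. Time-zero plates were TCA-fixed. DMSO concentrate was diluted in medium with 50 µg/ml gentamicin to give five concentrations (10-fold or ½ log steps), then exposed 48 h. Cells were TCA-fixed, stained with 0.4% SRB and read at 515 nm. Percent growth was taken against time-zero and control; GI50, TGI and LC50 derived.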

SR = assay: Growth inhibition of human SR cells assessed as cell growth at 10^-7 M incubated for 48 hrs by sulforhodamine B assay; conditions: read-out: Activity
U-251 = assay: Growth inhibition of human U251 cells assessed as cell growth at 10^-5 M incubated for 48 hrs by sulforhodamine B assay; conditions: U-251, 48 h, read-out: Activity
NCI-H226 = assay: Growth inhibition of human NCI-H226 cells assessed as cell growth at 10^-6 M incubated for 48 hrs by sulforhodamine B assay; conditions: NCI-H226, 48 h, read-out: Activity
[3] = Growth inhibition of human UO31 cells assessed as cell growth at 10^-6 M incubated for 48 hrs by sulforhodamine B assay; conditions: UO-31, 48 h, read-out: Activity
[4] = Growth inhibition of human HCT116 cells assessed as cell growth at 10^-4 M incubated for 48 hrs by sulforhodamine B assay; conditions: HCT-116, 48 h, read-out: Activity; how it was run: as §1
[5] = Growth inhibition of human UACC257 cells assessed as cell growth at 10 uM incubated for 48 hrs by sulforhodamine B assay; conditions: UACC-257, 48 h, read-out: Activity
[6] = Growth inhibition of human HOP62 cells incubated for 48 hrs by sulforhodamine B assay; conditions: HOP-62, 48 h; how it was run: as §1
[7] = Growth inhibition of human OVCAR5 cells assessed as cell growth at 10^-4 M incubated for 48 hrs by sulforhodamine B assay; conditions: OVCAR-5, 48 h, read-out: Activity
ACHN [8] = assay: Growth inhibition of human ACHN cells assessed as cell growth at 10^-6 M incubated for 48 hrs by sulforhodamine B assay; conditions: read-out: Activity
How it was run: (§2)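 Five-dose assay: five concentrations from 10-fold or ½-log serial dilutions. Cells are plated at 5,000–40,000 per well according to doubling time, grown 24 h, then exposed 48 h at 37 °C, 5% CO₂. Fixed with cold 50% TCA (final addition) for 60 min at 4 °C and stained with 0.4% SRB in 1% acetic acid. Bound dye is solubilized in 10 mM Tris base and read at 515 nm. GI₅₀ is where [(Ti−Tz)/(C−Tz)]×100 = 50, with a time-zero plate as Tz.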

EKVX = assay: Growth inhibition of human EKVX cells incubated for 48 hrs by sulforhodamine B assay; how it was run: as §1
K562 = assay: Growth inhibition of human K562 cells assessed as cell growth at 10^-8 M incubated for 48 hrs by sulforhodamine B assay; conditions: K562, 48 h, read-out: Activity
ACHN [9] = assay: Growth inhibition of human ACHN cells incubated for 48 hrs by sulforhodamine B assay; how it was run: as §2
[10] = Growth inhibition of human BT549 cells assessed as cell growth at 10^-6 M incubated for 48 hrs by sulforhodamine B assay; conditions: BT-549, 48 h, read-out: Activity; how it was run: as §2
[11] = Growth inhibition of human SNB75 cells assessed as cell growth at 10^-6 M incubated for 48 hrs by sulforhodamine B assay; conditions: SNB-75, 48 h, read-out: Activity
MDA-MB-468 = assay: Growth inhibition of human MDA-MB-468 cells assessed as cell growth at 10^-5 M incubated for 48 hrs by sulforhodamine B assay; conditions: MDA-MB-468, 48 h, read-out: Activity
SK-MEL-28 = assay: Growth inhibition of human SK-MEL-28 cells assessed as cell growth at 10 uM incubated for 48 hrs by sulforhodamine B assay; conditions: SK-MEL-28, 48 h, read-out: Activity
NCI/ADR-RES = assay: Growth inhibition of human NCI/ADR-RES cells assessed as cell growth at 10^-6 M incubated for 48 hrs by sulforhodamine B assay; conditions: read-out: Activity
[12] = Growth inhibition of human BT549 cells assessed as cell growth at 10^-7 M incubated for 48 hrs by sulforhodamine B assay; conditions: BT-549, 48 h, read-out: Activity; how it was run: as §2
[13] = Growth inhibition of human TK10 cells incubated for 48 hrs by sulforhodamine B assay; conditions: TK-10, 48 h
How it was run: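 Cells were plated at 5,000–40,000 per well according to doubling time and preincubated 24 h at 37 °C in 5% CO2; time-zero plates were then TCA-fixed. Five concentrations (10-fold or ½-log dilutions, DMSO stock) were incubated 48 h. Cells were TCA-fixed, stained with 0.4% SRB and read at 515 nm. GI50 was taken where [(Ti−Tz)/(C−Tz)]×100 = 50.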

A498 = assay: Growth inhibition of human A498 cells assessed as cell growth at 10 uM incubated for 48 hrs by sulforhodamine B assay; conditions: A498, 48 h, read-out: Activity
How it was run: (§3)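 One-dose screen at 10 µM final. Cells are plated at 5,000–40,000 per well according to doubling time and preincubated 24 h at 37 °C, 5% CO₂. Compound (DMSO stock diluted in medium with 50 µg/ml gentamicin) is then added for 48 h. Growth percent is read by sulforhodamine B staining, absorbance at 515 nm.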

[14] = Growth inhibition of human HOP92 cells assessed as cell growth at 10^-4 M incubated for 48 hrs by sulforhodamine B assay; conditions: HOP-92, 48 h, read-out: Activity
786-0 = assay: Growth inhibition of human 786-0 cells assessed as cell growth at 10 uM incubated for 48 hrs by sulforhodamine B assay; conditions: 786-0, 48 h, read-out: Activity; how it was run: as §3
[15] = read-out: LC50 (the source's name)
[16] = read-out: pLC50 (the source's name) (converted)

Fc1ccc(-c2nc(Nc3ccc(-c4nc5ccccc5[nH]4)cc3)nc(N3CCOCC3)n2)cc1
growth at 10 µM (SN12C): 12%
growth at 0.1 µM [1]: 89%
growth at 1 µM [2]: 87%
growth at 0.1 µM (SR): 87%
growth at 10 µM (U-251): 5%
growth at 1 µM (NCI-H226): 113%
growth at 1 µM [3]: 90%
growth at 100 µM [4]: -78%
growth at 10 µM [5]: -27.6%
GI50 ([6]; read-out: GI50): 2.11 µM
LC50 ([6]; read-out: LC50): > 100 µM
TGI ([6]; read-out: TGI): 5.3 µM
GI50 ([6]; read-out: pGI50 (converted)): 2.09 µM
LC50 ([6]; read-out: pLC50 (converted)): > 100 µM
TGI ([6]; read-out: pTGI (converted)): 5.25 µM
growth at 100 µM [7]: -31%
growth at 1 µM (ACHN [8]): 82%
GI50 (EKVX; read-out: GI50): 2.6 µM
LC50 (EKVX; read-out: LC50): > 100 µM
TGI (EKVX; read-out: TGI): > 100 µM
GI50 (EKVX; read-out: pGI50 (converted)): 2.63 µM
LC50 (EKVX; read-out: pLC50 (converted)): > 100 µM
TGI (EKVX; read-out: pTGI (converted)): > 100 µM
growth at 0.01 µM (K562): 104%
GI50 (ACHN [9]; read-out: GI50): 2.55 µM
CC50 (ACHN [9]; [15]): > 100 µM
TGI (ACHN [9]; read-out: TGI): > 100 µM
GI50 (ACHN [9]; read-out: pGI50 (converted)): 2.57 µM
CC50 (ACHN [9]; [16]): > 100 µM
TGI (ACHN [9]; read-out: pTGI (converted)): > 100 µM
growth at 1 µM [10]: 83%
growth at 1 µM [11]: 67%
growth at 10 µM (MDA-MB-468): -14%
growth at 10 µM (SK-MEL-28): -34%
growth at 1 µM (NCI/ADR-RES): 90%
growth at 0.1 µM [12]: 97%
GI50 ([13]; read-out: GI50): 2.91 µM
CC50 [13, 15]: > 100 µM
TGI ([13]; read-out: TGI): 8.54 µM
GI50 ([13]; read-out: pGI50 (converted)): 2.88 µM
CC50 [13, 16]: > 100 µM
TGI ([13]; read-out: pTGI (converted)): 8.51 µM
growth at 10 µM (A498): -32.1%
growth at 100 µM [14]: -58%
growth at 10 µM (786-0): -60%

c1ccc2[nH]c(-c3ccc(Nc4nc(N5CCCCC5)nc(N5CCOCC5)n4)cc3)nc2c1
growth at 10 µM (SN12C): 32%
growth at 0.1 µM [1]: 74%
growth at 1 µM [2]: 87%
growth at 0.1 µM (SR): 88%
growth at 1 µM (NCI-H226): 89%
growth at 1 µM [3]: 87%
growth at 100 µM [4]: -75%
growth at 10 µM [5]: -19.3%
GI50 ([6]; read-out: GI50): 1.92 µM
LC50 ([6]; read-out: LC50): 9.73 µM
TGI ([6]; read-out: TGI): 4.32 µM
GI50 ([6]; read-out: pGI50 (converted)): 1.91 µM
LC50 ([6]; read-out: pLC50 (converted)): 9.77 µM
TGI ([6]; read-out: pTGI (converted)): 4.37 µM
growth at 100 µM [7]: -18%
growth at 1 µM (ACHN [8]): 90%
GI50 (EKVX; read-out: GI50): 2.68 µM
LC50 (EKVX; read-out: LC50): > 100 µM
TGI (EKVX; read-out: TGI): > 100 µM
GI50 (EKVX; read-out: pGI50 (converted)): 2.69 µM
LC50 (EKVX; read-out: pLC50 (converted)): > 100 µM
TGI (EKVX; read-out: pTGI (converted)): > 100 µM
growth at 0.01 µM (K562): 103%
GI50 (ACHN [9]; read-out: GI50): 3.14 µM
CC50 (ACHN [9]; [15]): > 100 µM
TGI (ACHN [9]; read-out: TGI): > 100 µM
GI50 (ACHN [9]; read-out: pGI50 (converted)): 3.16 µM
CC50 (ACHN [9]; [16]): > 100 µM
TGI (ACHN [9]; read-out: pTGI (converted)): > 100 µM
growth at 1 µM [10]: 89%
growth at 1 µM [11]: 69%
growth at 10 µM (MDA-MB-468): -24%
growth at 10 µM (SK-MEL-28): -30.2%
growth at 1 µM (NCI/ADR-RES): 95%
growth at 0.1 µM [12]: 95%
GI50 ([13]; read-out: GI50): 3.21 µM
CC50 [13, 15]: > 100 µM
TGI ([13]; read-out: TGI): 9.26 µM
GI50 ([13]; read-out: pGI50 (converted)): 3.24 µM
CC50 [13, 16]: > 100 µM
TGI ([13]; read-out: pTGI (converted)): 9.33 µM
growth at 10 µM (A498): -28.6%
growth at 100 µM [14]: -71%
growth at 10 µM (786-0): -57.3%
